Measurements as given in ChEMBL document CHEMBL3994591, “Novel ferulic amide derivatives with tertiary amine side chain as acetylcholinesterase and butyrylcholinesterase inhibitors: The influence of carbon spacer length, alkylamine and aromatic group” (Eur J Med Chem, 2017).

Legend:
Homo sapiens = species on record: Homo sapiens; test: Selectivity index, ratio of IC50 for butyrylcholinesterase (unknown origin) to IC50 for acetylcholinesterase (unknown origin)
Acetylcholinesterase [1] = target: T1, Acetylcholinesterase (Homo sapiens, UniProt P22303); test: Inhibition of acetylcholinesterase (unknown origin) using acetylthiocholine iodide as substrate after 25 mins by Ellmann method
T1 sequence (P22303 whole entry): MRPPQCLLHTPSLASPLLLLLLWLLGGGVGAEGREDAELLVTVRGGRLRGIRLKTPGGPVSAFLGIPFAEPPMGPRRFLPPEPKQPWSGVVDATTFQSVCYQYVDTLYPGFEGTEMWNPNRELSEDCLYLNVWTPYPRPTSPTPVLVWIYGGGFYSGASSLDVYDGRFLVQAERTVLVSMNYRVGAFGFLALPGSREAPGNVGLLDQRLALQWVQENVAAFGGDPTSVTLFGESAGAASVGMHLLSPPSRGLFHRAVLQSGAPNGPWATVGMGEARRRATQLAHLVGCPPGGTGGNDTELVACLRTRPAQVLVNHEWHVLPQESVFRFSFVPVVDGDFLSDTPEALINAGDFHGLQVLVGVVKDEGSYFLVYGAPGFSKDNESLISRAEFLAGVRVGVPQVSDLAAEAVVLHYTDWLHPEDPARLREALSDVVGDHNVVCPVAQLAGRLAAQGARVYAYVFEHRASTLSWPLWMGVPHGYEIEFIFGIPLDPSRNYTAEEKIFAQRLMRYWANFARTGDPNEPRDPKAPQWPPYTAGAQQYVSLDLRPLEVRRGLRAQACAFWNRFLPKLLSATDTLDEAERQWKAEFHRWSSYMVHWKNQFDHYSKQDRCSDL
How it was run: (§1)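 Modified Ellman assay, triplicate. Compounds dissolved in Tween 80, diluted with water to five concentrations. Mix: enzyme […], substrate (acetylthiocholine iodide or butyrylthiocholine iodide) and test compound in phosphoric acid buffer, pH 8.0, 0.1 mol/L. Incubated 25 min at 30 °C, then terminated. IC50 reported as mean ± SD of three experiments.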

Cholinesterase = Cholinesterase (Homo sapiens, UniProt P06276); test: Inhibition of butyrylcholinesterase (unknown origin) using butyrylthiocholine iodide as substrate after 25 mins by Ellmann method; how it was run: as §1
Cholinesterase, sequence (P06276 whole entry): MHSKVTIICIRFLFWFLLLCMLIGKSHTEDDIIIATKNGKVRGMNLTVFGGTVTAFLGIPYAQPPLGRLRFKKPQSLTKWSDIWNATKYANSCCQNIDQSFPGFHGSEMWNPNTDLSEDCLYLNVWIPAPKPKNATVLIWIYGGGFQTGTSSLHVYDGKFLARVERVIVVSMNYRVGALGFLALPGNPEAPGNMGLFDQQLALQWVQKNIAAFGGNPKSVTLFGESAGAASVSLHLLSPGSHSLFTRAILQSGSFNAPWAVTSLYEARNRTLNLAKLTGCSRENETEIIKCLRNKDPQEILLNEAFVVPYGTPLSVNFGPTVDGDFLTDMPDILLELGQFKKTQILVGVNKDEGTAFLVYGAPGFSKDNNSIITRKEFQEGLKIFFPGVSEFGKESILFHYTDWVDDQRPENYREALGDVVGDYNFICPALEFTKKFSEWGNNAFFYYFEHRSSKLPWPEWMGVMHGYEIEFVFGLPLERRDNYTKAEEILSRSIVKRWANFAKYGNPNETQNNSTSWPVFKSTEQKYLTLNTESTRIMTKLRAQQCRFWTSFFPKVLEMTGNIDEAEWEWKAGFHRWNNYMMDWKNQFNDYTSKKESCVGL

[2] = Octanol-water partition coefficient, log P of the compound at pH 7.4 by shake flask method; type: physicochemical
How it was run: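 Shake flask partition between octanol and PBS (pH 7.4). Mixture shaken at 37 °C overnight, then centrifuged at 2000 rpm for 20 min. Phases analysed by C18 HPLC with methanol-0.1% TEA (85:15, v/v) at 1.0 mL/min and 32 °C, detection at 322 nm. Run in triplicate, log P calculated.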

[3] = Inhibition of carboxylesterase (unknown origin) using 4-nitrophenyl acetate as substrate by UV-Vis spectrophotometer; set-up: species or system Homo sapiens
How it was run: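 Read-out was 4-nitrophenol released by CaE hydrolysis of 1.0 mmol/L 4-nitrophenyl acetate, measured at 405 nm. Reactions ran in 100 mmol/L potassium phosphate buffer, pH 8.0, at 25 °C. CaE activity was taken as proportional to 4-nitrophenol concentration.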

Acetylcholinesterase [4] = target: T1, Acetylcholinesterase; test: Potency index, ratio of rivastigmine IC50 to compound IC50 for acetylcholinesterase (unknown origin)

COc1cc(/C=C/C(=O)Nc2ccccc2)ccc1OCCCCCCCCN1CCCCC1
Ratio IC50 (Homo sapiens): 1.32 | IC50 (Acetylcholinesterase [1]): 4.12 µM | IC50 (Cholinesterase): 5.45 µM | logD [2]: 1.79 | IC50 [3]: > 500 µM

CCN(CC)CCCCCCOc1ccc(/C=C/C(=O)O)cc1OC
Ratio IC50 (Homo sapiens): 98.6 | IC50 (Acetylcholinesterase [1]): 2.67 µM | IC50 (Cholinesterase): 263 µM | logD [2]: 1.29 | IC50 [3]: > 500 µM

CCN(CC)CCCCOc1ccc(/C=C/C(=O)Nc2ccccc2)cc1OC
Ratio IC50 (Homo sapiens): 0.6 | IC50 (Acetylcholinesterase [1]): 41.6 µM | IC50 (Cholinesterase): 25.1 µM | logD [2]: 1.59 | IC50 [3]: > 500 µM

CCN(CC)CCCOc1ccc(/C=C/C(=O)Nc2ccccc2)cc1OC
Ratio IC50 (Homo sapiens): 0.71 | IC50 (Acetylcholinesterase [1]): 23.7 µM | IC50 (Cholinesterase): 16.9 µM | logD [2]: 1.57 | IC50 [3]: > 500 µM

COc1cc(/C=C/C(=O)O)ccc1OCCCCCCN1CCCCC1
Ratio IC50 (Homo sapiens): 3.2 | IC50 (Acetylcholinesterase [1]): 45.6 µM | IC50 (Cholinesterase): 146 µM | logD [2]: 1.32 | IC50 [3]: > 500 µM

CCN(CC)CCCCCCCCCCOc1ccc(/C=C/C(=O)Nc2ccccc2)cc1OC
Ratio IC50 (Homo sapiens): 0.57 | IC50 (Acetylcholinesterase [1]): 14.9 µM | IC50 (Cholinesterase): 8.47 µM | logD [2]: 1.83 | IC50 [3]: > 500 µM

CCN(CC)CCCCCCCCOc1ccc(/C=C/C(=O)O)cc1OC
Ratio IC50 (Homo sapiens): 95.1 | IC50 (Acetylcholinesterase [1]): 3.18 µM | IC50 (Cholinesterase): 302 µM | logD [2]: 1.51 | IC50 [3]: > 500 µM

CCOC(=O)/C=C/c1ccc(OCCCCCCN(CC)CC)c(OC)c1
Ratio IC50 (Homo sapiens): 5.87 | IC50 (Acetylcholinesterase [1]): 1.94 µM | IC50 (Cholinesterase): 11.4 µM | logD [2]: 1.8 | IC50 [3]: > 500 µM

COc1cc(/C=C/C(=O)Nc2ccccc2)ccc1OCCCCN1CCCCC1
Ratio IC50 (Homo sapiens): 0.8 | IC50 (Acetylcholinesterase [1]): 7.14 µM | IC50 (Cholinesterase): 5.69 µM | logD [2]: 1.61 | IC50 [3]: > 500 µM

CCN(CC)CCCCCOc1ccc(/C=C/C(=O)Nc2ccccc2)cc1OC
Ratio IC50 (Homo sapiens): 1.17 | IC50 (Acetylcholinesterase [1]): 19 µM | IC50 (Cholinesterase): 22.1 µM | logD [2]: 1.63 | IC50 [3]: > 500 µM

COc1cc(/C=C/C(=O)Nc2ccccc2)ccc1OCCCCCCCCN(C)C
Ratio IC50 (Homo sapiens): 1.16 | IC50 (Acetylcholinesterase [1]): 8.95 µM | IC50 (Cholinesterase): 10.4 µM | logD [2]: 1.74 | IC50 [3]: > 500 µM

CCOC(=O)/C=C/c1ccc(OCCCCCCN2CCCCC2)c(OC)c1
Ratio IC50 (Homo sapiens): 15.8 | IC50 (Acetylcholinesterase [1]): 2.65 µM | IC50 (Cholinesterase): 41.8 µM | logD [2]: 1.81 | IC50 [3]: > 500 µM

CCN(CC)CCOc1ccc(/C=C/C(=O)Nc2ccccc2)cc1OC
Ratio IC50 (Homo sapiens): 0.28 | IC50 (Acetylcholinesterase [1]): 41.1 µM | IC50 (Cholinesterase): 11.5 µM | logD [2]: 1.53 | IC50 [3]: > 500 µM

CCOC(=O)/C=C/c1ccc(OCCCCCCN2CCCC2)c(OC)c1
Ratio IC50 (Homo sapiens): 74.6 | IC50 (Acetylcholinesterase [1]): 5.05 µM | IC50 (Cholinesterase): 377 µM | logD [2]: 1.82 | IC50 [3]: > 500 µM

COc1cc(/C=C/C(=O)Nc2ccccc2)ccc1OCCCCCCN(C)C
Ratio IC50 (Homo sapiens): 0.8 | IC50 (Acetylcholinesterase [1]): 8.4 µM | IC50 (Cholinesterase): 6.72 µM | logD [2]: 1.69 | IC50 [3]: > 500 µM

COc1cc(/C=C/C(=O)Nc2ccccc2)ccc1OCCCCN(C)C
Ratio IC50 (Homo sapiens): 0.26 | IC50 (Acetylcholinesterase [1]): 100 µM | IC50 (Cholinesterase): 25.9 µM | logD [2]: 1.57 | IC50 [3]: > 500 µM

CCN(C)C(=O)Oc1cccc([C@H](C)N(C)C)c1 [RIVASTIGMINE]
logD [2]: 1.68 | IC50 [3]: 31.1 µM

COc1cc(/C=C/C(=O)Nc2ccccc2)ccc1OCCCCCN1CCCCC1
Ratio IC50 (Homo sapiens): 1.23 | IC50 (Acetylcholinesterase [1]): 4.8 µM | IC50 (Cholinesterase): 5.9 µM | logD [2]: 1.65 | IC50 [3]: > 500 µM

CCOC(=O)/C=C/c1ccc(OCCCCCCCCN(CC)CC)c(OC)c1
Ratio IC50 (Homo sapiens): 8.37 | IC50 (Acetylcholinesterase [1]): 1.56 µM | IC50 (Cholinesterase): 13 µM | logD [2]: 1.98 | IC50 [3]: > 500 µM

COc1cc(/C=C/C(=O)Nc2ccccc2)ccc1OCCCCCN(C)C
Ratio IC50 (Homo sapiens): 0.37 | IC50 (Acetylcholinesterase [1]): 33 µM | IC50 (Cholinesterase): 12.1 µM | logD [2]: 1.61 | IC50 [3]: > 500 µM

COc1cc(/C=C/C(=O)Nc2ccccc2)ccc1OCCCN1CCCC1
Ratio IC50 (Homo sapiens): 0.38 | IC50 (Acetylcholinesterase [1]): 37.1 µM | IC50 (Cholinesterase): 14.2 µM | logD [2]: 1.57 | IC50 [3]: > 500 µM

CCN(CC)CCCCCCCCOc1ccc(/C=C/C(=O)Nc2ccccc2)cc1OC
Ratio IC50 (Homo sapiens): 2.93 | IC50 (Acetylcholinesterase [1]): 1.36 µM | IC50 (Cholinesterase): 3.98 µM | logD [2]: 1.75 | IC50 [3]: > 500 µM

COc1cc(/C=C/C(=O)Nc2ccccc2)ccc1OCCCN1CCCCC1
Ratio IC50 (Homo sapiens): 0.33 | IC50 (Acetylcholinesterase [1]): 14.5 µM | IC50 (Cholinesterase): 4.78 µM | logD [2]: 1.58 | IC50 [3]: > 500 µM

COc1cc(/C=C/C(=O)O)ccc1OCCCCCCN1CCCC1
Ratio IC50 (Homo sapiens): 4.1 | IC50 (Acetylcholinesterase [1]): 69.9 µM | IC50 (Cholinesterase): 287 µM | logD [2]: 1.29 | IC50 [3]: > 500 µM

COc1cc(/C=C/C(=O)Nc2ccccc2)ccc1OCCCCCCCCCCN1CCCC1
Ratio IC50 (Homo sapiens): 0.22 | IC50 (Acetylcholinesterase [1]): 13.5 µM | IC50 (Cholinesterase): 2.99 µM | logD [2]: 1.86 | IC50 [3]: > 500 µM

CCN(CC)CCCCCCOc1ccc(/C=C/C(=O)Nc2ccccc2)cc1OC
Ratio IC50 (Homo sapiens): 2.66 | IC50 (Acetylcholinesterase [1]): 1.83 µM | IC50 (Cholinesterase): 4.86 µM | logD [2]: 1.7 | IC50 [3]: > 500 µM

COc1cc(/C=C/C(=O)Nc2ccccc2)ccc1O
IC50 (Acetylcholinesterase [1]): > 500 µM | IC50 (Cholinesterase): > 500 µM | logD [2]: 1.42 | IC50 [3]: > 500 µM

COc1cc(/C=C/C(=O)Nc2ccccc2)ccc1OCCN(C)C
Ratio IC50 (Homo sapiens): 1 | IC50 (Acetylcholinesterase [1]): 23.2 µM | IC50 (Cholinesterase): 23.3 µM | logD [2]: 1.5 | IC50 [3]: > 500 µM

COc1cc(/C=C/C(=O)Nc2ccccc2)ccc1OCCCCCCN1CCCC1
Ratio IC50 (Acetylcholinesterase [4]): 9 | Ratio IC50 (Homo sapiens): 2.01 | IC50 (Acetylcholinesterase [1]): 1.11 µM | IC50 (Cholinesterase): 2.23 µM | logD [2]: 1.76 | IC50 [3]: > 500 µM

COc1cc(/C=C/C(=O)Nc2ccccc2)ccc1OCCCCN1CCCC1
Ratio IC50 (Homo sapiens): 0.16 | IC50 (Acetylcholinesterase [1]): 24.4 µM | IC50 (Cholinesterase): 3.83 µM | logD [2]: 1.6 | IC50 [3]: > 500 µM

COc1cc(/C=C/C(=O)Nc2ccccc2)ccc1OCCN1CCCCC1
Ratio IC50 (Homo sapiens): 0.12 | IC50 (Acetylcholinesterase [1]): 19.4 µM | IC50 (Cholinesterase): 2.34 µM | logD [2]: 1.56 | IC50 [3]: > 500 µM

COc1cc(/C=C/C(=O)Nc2ccccc2)ccc1OCCCCCCCCN1CCCC1
Ratio IC50 (Homo sapiens): 1.38 | IC50 (Acetylcholinesterase [1]): 2.91 µM | IC50 (Cholinesterase): 4.03 µM | logD [2]: 1.78 | IC50 [3]: > 500 µM

COc1cc(/C=C/C(=O)Nc2ccccc2)ccc1OCCCCCCCCCCN1CCCCC1
Ratio IC50 (Homo sapiens): 0.44 | IC50 (Acetylcholinesterase [1]): 11.1 µM | IC50 (Cholinesterase): 4.84 µM | logD [2]: 1.83 | IC50 [3]: > 500 µM

COc1cc(/C=C/C(=O)Nc2ccccc2)ccc1OCCCN(C)C
Ratio IC50 (Homo sapiens): 0.59 | IC50 (Acetylcholinesterase [1]): 33.9 µM | IC50 (Cholinesterase): 20 µM | logD [2]: 1.55 | IC50 [3]: > 500 µM

COc1cc(/C=C/C(=O)Nc2ccccc2)ccc1OCCCCCN1CCCC1
Ratio IC50 (Homo sapiens): 0.77 | IC50 (Acetylcholinesterase [1]): 6.21 µM | IC50 (Cholinesterase): 4.78 µM | logD [2]: 1.64 | IC50 [3]: > 500 µM

COc1cc(/C=C/C(=O)Nc2ccccc2)ccc1OCCCCCCCCCCN(C)C
Ratio IC50 (Homo sapiens): 2.07 | IC50 (Acetylcholinesterase [1]): 9.93 µM | IC50 (Cholinesterase): 20.6 µM | logD [2]: 1.8 | IC50 [3]: > 500 µM

COc1cc(/C=C/C(=O)Nc2ccccc2)ccc1OCCN1CCCC1
Ratio IC50 (Homo sapiens): 0.36 | IC50 (Acetylcholinesterase [1]): 35.1 µM | IC50 (Cholinesterase): 12.7 µM | logD [2]: 1.54 | IC50 [3]: > 500 µM
